{"source": "paper PMC8719016", "about": "(iScience, 2021)", "key": {"[1]": {"assay": "MBC of β-AMPs with and without 40% human serum", "type": "cell-based", "conditions": "MH vs MH with 40% human serum; strain not given", "summary_of_the_method": "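Broth microdilution is run in MH with or without human serum, which is added to the cell suspension at twice the final level. Test compound is taken from 256 µg/mL through 2-fold serial dilutions in triplicate, with 5 × 10^5 cells/mL final, for 18–24 h at 37°C. 5 µL per well is plated on LB agar for 18 h at 37°C. MBC is the lowest concentration with zero growth, median of triplicates.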"}, "A. baumannii AB5075": {"test_system": "A. baumannii AB5075", "assay": "Isolation of resistant mutants by subinhibitory serial passage", "type": "cell-based, Acinetobacter baumannii", "conditions": "subinhibitory serial passage in liquid media over two weeks"}, "human red blood cells [2]": {"test_system": "human red blood cells", "assay": "Hemolysis", "type": "cell-based", "conditions": "2-fold serial dilutions, compared with 1% Triton X-100 (100%); n = 3"}, "[3]": {"test_system": "A. baumannii AB5075 knockout or overexpression strains", "assay": "MIC against knockout or overexpression strains of upregulated genes", "type": "cell-based, Acinetobacter baumannii", "conditions": "all the upregulated genes tested (Table S1: fold change MIC 1 for each)", "summary_of_the_method": "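Genes for overexpression are cloned via EcoRI/SalI into pMMBEH67 TetR, electroporated into AB5075 and selected on LB with 10 µg/mL tetracycline. […] The MIC is the lowest concentration with no visible growth, by eye, median of triplicates.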"}, "[4]": {"test_system": "E. coli KS272, HM130 and HM130 with trypsin protease", "assay": "MBC with and without protease activity", "type": "cell-based, Escherichia coli", "conditions": "KS272, HM130, HM130 with 160 ng/mL trypsin protease, MH media", "summary_of_the_method": "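E. coli KS272 (parent) and HM130 (cell envelope proteases deleted) are grown overnight at 37°C. Trypsin, where used, is added to the diluted cells at twice the final concentration. Test compound is taken from 256 µg/mL through 2-fold serial dilutions in triplicate, 5 × 10^5 cells/mL final, for 18–24 h at 37°C.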"}, "human red blood cells [5]": {"test_system": "human red blood cells", "conditions": "ref Edwards et al., 2016; cited from earlier work"}, "Solubility in water": {"assay": "Solubility in water", "type": "physicochemical", "conditions": "lyophilized peptides resuspended in water at 10 mg/mL"}}, "note": "Peptide text beside a SMILES is read from it."}
{"compound": "CC[C@H](C)[C@H](NC(=O)[C@H](CCCCN)NC(=O)[C@@H](NC(=O)[C@H](CC(N)=O)NC(=O)[C@H](C)NC(=O)[C@H](CCCNC(=N)N)NC(=O)[C@H](CCCNC(=N)N)NC(=O)[C@H](CC(N)=O)NC(=O)[C@H](CCCNC(=N)N)NC(=O)[C@H](CCCNC(=N)N)NC(=O)[C@H](C)NC(=O)[C@@H](NC(=O)[C@H](CO)NC(=O)[C@@H](NC(=O)[C@@H](NC(=O)[C@H](CS)NC(=O)[C@H](CCCCN)NC(=O)[C@@H](N)CCCNC(=N)N)C(C)C)[C@@H](C)CC)C(C)C)[C@@H](C)CC)C(=O)N[C@@H](CC(C)C)C(=O)N[C@@H](CS)C(=O)N[C@@H](CC(N)=O)C(N)=O", "note": "[Symbah-1] (H-RKCVISVARRNRRANIKILCN-NH2; N-terminus assumed)", "values": [{"measurement": "Loss of activity (MBC) when 40% human serum was added", "setting": "[1]", "result": 8, "unit": "fold"}, {"measurement": "Isolation of resistant mutants", "setting": "A. baumannii AB5075", "result": "no isolates with improved resistance"}, {"measurement": "Percent hemolysis of serial dilutions", "setting": "human red blood cells [2]", "result": "very low hemolysis relative to protegrin-1 and tachyplesin-1"}, {"measurement": "Effect of gene knockout or overexpression on MIC", "setting": "[3]", "result": "no clear effect on MIC"}, {"measurement": "Change of MBC under each of the conditions tested", "setting": "[4]", "result": "≤ 2", "unit": "fold"}]}
{"compound": "GSKKPVPIIYCNRRTGKCQRM (disulfide) [Thanatin]", "values": [{"measurement": "Hemolysis previously reported", "setting": "human red blood cells [5]", "result": "very low hemolysis"}]}
{"compound": "RGGRLCYCRRRFCVCVGR--- (bicyclic or more) [protegrin-1, reference compound]", "values": [{"measurement": "Loss of activity (MBC) when 40% human serum was added", "setting": "[1]", "result": "no change"}]}
{"compound": "RKCVILCAR-NRRA-CVILCR [SBH-19]", "values": [{"measurement": "Solubility in water", "setting": "Solubility in water", "result": "insoluble in water"}]}
